Two molecules from ChEMBL document CHEMBL3870320, “Yakushinamides, Polyoxygenated Fatty Acid Amides That Inhibit HDACs and SIRTs, from the Marine Sponge Theonella swinhoei” (J Nat Prod, 2016) can be followed below.

Test [1] has as its target Histone deacetylase 1 (Homo sapiens) (UniProt Q13547). Put plainly: Inhibition of human FLAG-tagged HDAC1 expressed in human 293T cells assessed as formation of amino methyl coumarin from Ac-KGLGK(Ac)-MCA measured after 30 mins by fluorescence analysis. In kind it is cell-based.
Test [2] concerns the target T1, Protein deacetylase HDAC6 (Homo sapiens) (UniProt Q9UBN7).
T1 sequence (whole entry): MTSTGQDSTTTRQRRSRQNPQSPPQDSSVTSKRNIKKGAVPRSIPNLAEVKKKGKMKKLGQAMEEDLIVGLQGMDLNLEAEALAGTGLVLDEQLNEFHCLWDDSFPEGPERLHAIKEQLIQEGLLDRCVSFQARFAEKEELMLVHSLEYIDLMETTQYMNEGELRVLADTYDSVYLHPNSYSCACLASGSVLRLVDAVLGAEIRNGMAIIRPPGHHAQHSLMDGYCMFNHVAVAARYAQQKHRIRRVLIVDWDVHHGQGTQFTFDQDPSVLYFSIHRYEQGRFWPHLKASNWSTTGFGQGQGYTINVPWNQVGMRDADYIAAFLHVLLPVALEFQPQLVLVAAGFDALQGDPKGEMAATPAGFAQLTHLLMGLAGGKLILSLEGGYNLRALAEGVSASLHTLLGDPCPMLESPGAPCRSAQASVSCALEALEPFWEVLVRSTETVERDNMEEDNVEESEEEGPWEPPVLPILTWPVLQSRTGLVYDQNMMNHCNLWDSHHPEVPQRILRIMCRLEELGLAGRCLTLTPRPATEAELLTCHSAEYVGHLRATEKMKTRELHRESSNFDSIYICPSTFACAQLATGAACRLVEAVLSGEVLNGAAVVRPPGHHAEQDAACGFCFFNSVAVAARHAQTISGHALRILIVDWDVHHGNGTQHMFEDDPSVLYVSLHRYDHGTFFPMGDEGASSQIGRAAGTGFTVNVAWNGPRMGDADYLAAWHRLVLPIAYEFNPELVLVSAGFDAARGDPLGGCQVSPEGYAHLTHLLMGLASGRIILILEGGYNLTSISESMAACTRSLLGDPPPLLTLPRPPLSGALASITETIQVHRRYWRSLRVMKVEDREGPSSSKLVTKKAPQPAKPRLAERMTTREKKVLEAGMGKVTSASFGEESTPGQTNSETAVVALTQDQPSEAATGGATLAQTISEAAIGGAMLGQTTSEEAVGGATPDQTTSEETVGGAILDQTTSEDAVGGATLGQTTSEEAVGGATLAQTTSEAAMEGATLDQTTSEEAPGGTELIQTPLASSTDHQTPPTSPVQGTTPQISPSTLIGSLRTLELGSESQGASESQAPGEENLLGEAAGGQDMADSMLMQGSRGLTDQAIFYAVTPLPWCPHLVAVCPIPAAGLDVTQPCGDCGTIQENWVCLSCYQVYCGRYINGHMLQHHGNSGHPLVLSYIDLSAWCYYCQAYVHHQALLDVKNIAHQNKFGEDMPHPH
The experiment in a line: Inhibition of human FLAG-tagged HDAC6 expressed in human 293T cells assessed as formation of amino methyl coumarin from Ac-KGLGK(Ac)-MCA measured after 30 mins by fluorescence analysis. In kind it is cell-based.

The target in test [3] is T2, NAD-dependent protein deacetylase sirtuin-2 (Homo sapiens) (UniProt Q8IXJ6).
T2 sequence (whole entry): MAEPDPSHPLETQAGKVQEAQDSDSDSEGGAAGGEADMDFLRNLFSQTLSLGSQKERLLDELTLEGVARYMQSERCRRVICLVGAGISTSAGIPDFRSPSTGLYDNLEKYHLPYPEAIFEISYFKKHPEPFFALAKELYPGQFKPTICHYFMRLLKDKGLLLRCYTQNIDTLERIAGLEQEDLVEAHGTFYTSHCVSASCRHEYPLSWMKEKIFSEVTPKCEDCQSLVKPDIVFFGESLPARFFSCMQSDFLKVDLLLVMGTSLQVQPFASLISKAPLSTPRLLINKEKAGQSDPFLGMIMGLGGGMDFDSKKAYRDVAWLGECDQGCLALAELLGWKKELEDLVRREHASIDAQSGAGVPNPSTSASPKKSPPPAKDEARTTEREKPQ
Put plainly: Inhibition of recombinant human GST-tagged SIRT2 catalytic domain using Ac-RHKK(Ac)-MCA assessed as formation of amino methyl coumarin from Ac-RHKK(Ac)-MCA and NAD measured after 60 mins by fluorescence analysis. Put shortly: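 Recombinant GST-fused SIRT2 catalytic domain with 100 μM Ac-RHKK(Ac)-MCA and NAD (final 1 mM) in 50 mM Tris-HCl pH 9.0, 4 mM MgCl2, 0.2 mM DTT, 60 min at 37 °C. Trypsin (final 20 mg/mL) then added for 15 min at 37 °C. Released aminomethylcoumarin fluorescence read at ex 370/em 460 nm.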

Test [4] addresses T3, NAD-dependent protein deacetylase sirtuin-3, mitochondrial (Homo sapiens) (UniProt Q9NTG7).
T3 sequence (whole entry): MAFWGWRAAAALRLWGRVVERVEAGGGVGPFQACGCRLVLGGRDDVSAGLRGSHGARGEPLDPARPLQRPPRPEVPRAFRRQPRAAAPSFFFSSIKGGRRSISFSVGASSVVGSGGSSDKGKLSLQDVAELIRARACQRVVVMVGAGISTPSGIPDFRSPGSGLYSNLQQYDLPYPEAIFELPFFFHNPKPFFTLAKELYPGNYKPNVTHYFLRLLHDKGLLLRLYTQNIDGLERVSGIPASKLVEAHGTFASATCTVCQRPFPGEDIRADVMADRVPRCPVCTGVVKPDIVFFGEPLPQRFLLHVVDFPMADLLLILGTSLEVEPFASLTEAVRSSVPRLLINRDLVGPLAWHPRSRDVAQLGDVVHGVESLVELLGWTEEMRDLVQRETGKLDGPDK
The experiment in a line: Inhibition of recombinant human His-tagged SIRT3 (118 to 399 residues) expressed in Escherichia coli BL21 (DE3) assessed as formation of amino methyl coumarin from Ac-VSTPVK(Ac)-MCA and NAD measured after 60 mins by fluorescence analysis. Put shortly:
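His-tagged recombinant SIRT3 incubated with 100 μM Ac-VSTPVK(Ac)-MCA and NAD (final 1 mM) in 50 mM Tris-HCl pH 9.0, 4 mM MgCl2, 0.2 mM DTT for 60 min at 37 °C. Trypsin (final 20 mg/mL) was added and the mixture held 15 min more at 37 °C. Fluorescence of freed aminomethylcoumarin measured at ex 370/em 460 nm.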

In test [5] the target is T4, NAD-dependent protein deacetylase sirtuin-1 (Homo sapiens) (UniProt Q96EB6).
T4 sequence (whole entry): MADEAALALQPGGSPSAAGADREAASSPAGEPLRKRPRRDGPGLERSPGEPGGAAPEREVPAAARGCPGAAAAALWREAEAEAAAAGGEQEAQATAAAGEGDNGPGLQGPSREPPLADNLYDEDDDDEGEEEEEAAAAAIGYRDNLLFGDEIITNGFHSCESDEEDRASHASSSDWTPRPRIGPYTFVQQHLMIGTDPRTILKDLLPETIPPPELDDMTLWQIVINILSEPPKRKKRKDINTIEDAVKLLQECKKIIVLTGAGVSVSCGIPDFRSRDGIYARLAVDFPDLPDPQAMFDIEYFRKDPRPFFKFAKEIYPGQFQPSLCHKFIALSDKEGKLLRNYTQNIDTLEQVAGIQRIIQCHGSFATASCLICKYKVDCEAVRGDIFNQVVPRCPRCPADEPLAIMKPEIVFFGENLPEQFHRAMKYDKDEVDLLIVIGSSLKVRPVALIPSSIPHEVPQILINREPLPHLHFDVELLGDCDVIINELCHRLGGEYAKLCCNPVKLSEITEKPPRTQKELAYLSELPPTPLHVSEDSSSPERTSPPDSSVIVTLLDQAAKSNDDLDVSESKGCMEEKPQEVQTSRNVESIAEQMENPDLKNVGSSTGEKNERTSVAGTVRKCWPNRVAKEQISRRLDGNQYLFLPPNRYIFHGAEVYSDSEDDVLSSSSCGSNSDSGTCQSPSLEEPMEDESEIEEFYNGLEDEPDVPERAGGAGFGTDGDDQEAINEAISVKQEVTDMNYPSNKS
The experiment in a line: Inhibition of recombinant human SIRT1 expressed in Escherichia coli BL21 (DE3) assessed as formation of amino methyl coumarin from Ac-RHKK(Ac)-MCA and NAD measured after 60 mins by fluorescence analysis. A digest of the protocol: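 SIRT1 was expressed from pCold TF in E. coli BL21 (DE3) with 0.3 mM IPTG at 16 °C for 24 h, and the (His)6 protein was purified by nickel affinity then anion exchange. Assay used 100 μM Ac-RHKK(Ac)-MCA and 1 mM NAD (final) in Tris-HCl pH 9.0 buffer for 60 min at 37 °C. Trypsin was added for 15 min, and fluorescence was read at ex 370/em 460 nm.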

The target in test [6] is Histone deacetylase 4 (Homo sapiens) (UniProt P56524). Put plainly: Inhibition of human FLAG-tagged HDAC4 expressed in human 293T cells assessed as formation of amino methyl coumarin from Ac-KGLGK(Ac)-MCA measured after 30 mins by fluorescence analysis. It is filed as cell-based.

For orientation: IC50 means the midpoint of a concentration-inhibition curve.

Where only a bound is given, the exact number is not on record here.

Chain of Histone deacetylase 4 (Homo sapiens) (P56524 whole entry): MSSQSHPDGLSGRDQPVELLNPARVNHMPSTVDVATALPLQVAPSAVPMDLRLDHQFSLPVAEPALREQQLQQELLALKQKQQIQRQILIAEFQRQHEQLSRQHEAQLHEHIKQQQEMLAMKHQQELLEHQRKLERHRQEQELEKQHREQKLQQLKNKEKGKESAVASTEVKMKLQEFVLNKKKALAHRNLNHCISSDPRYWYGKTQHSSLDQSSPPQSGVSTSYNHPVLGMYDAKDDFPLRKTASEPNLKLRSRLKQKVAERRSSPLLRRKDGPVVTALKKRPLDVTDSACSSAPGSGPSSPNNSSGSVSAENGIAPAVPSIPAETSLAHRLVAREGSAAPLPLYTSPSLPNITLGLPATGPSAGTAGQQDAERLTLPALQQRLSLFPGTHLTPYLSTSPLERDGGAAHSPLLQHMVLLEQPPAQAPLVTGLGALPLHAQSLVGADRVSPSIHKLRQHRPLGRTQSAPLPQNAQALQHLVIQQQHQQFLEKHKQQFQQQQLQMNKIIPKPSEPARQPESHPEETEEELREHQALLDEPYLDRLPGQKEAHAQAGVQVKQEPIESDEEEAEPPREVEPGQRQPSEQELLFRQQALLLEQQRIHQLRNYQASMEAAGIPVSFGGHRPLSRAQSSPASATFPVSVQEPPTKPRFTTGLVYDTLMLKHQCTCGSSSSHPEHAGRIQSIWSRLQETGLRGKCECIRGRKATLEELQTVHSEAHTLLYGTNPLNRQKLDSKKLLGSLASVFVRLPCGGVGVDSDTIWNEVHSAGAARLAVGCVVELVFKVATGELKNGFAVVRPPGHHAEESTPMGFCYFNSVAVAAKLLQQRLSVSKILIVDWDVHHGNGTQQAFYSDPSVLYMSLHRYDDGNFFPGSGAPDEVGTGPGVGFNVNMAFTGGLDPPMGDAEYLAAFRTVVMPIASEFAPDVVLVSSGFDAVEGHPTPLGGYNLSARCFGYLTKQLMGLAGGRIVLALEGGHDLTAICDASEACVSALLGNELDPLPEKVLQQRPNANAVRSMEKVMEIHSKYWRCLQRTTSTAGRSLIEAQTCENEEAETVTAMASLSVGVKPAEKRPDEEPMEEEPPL
Chain of Histone deacetylase 1 (Homo sapiens) (Q13547 whole entry): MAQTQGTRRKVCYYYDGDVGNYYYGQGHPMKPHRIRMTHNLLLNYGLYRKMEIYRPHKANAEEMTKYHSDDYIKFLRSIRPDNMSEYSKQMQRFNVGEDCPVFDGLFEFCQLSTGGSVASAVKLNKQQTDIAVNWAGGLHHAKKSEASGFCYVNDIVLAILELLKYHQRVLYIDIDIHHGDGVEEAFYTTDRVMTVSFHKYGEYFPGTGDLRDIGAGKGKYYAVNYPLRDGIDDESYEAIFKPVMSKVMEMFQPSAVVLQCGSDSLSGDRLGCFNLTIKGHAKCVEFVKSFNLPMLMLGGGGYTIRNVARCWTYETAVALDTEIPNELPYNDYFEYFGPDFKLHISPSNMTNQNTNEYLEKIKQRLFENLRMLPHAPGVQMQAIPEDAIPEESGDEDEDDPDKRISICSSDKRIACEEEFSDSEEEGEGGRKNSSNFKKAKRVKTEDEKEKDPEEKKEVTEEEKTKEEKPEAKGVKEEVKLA

With `CCCCCCC[C@@H](C)C[C@@H](O)CCCCCCC[C@@H](CCCC[C@@H](OC(C)=O)[C@@H](OC(C)=O)[C@H](CCCCCCC(=O)N1CCC[C@H]1C(=O)OC)OC(C)=O)OS(=O)(=O)O`, the IC50 in test [1] is 26 µM; in test [2] it was > 200 µM; in test [3] it was > 200 µM; in test [4] it was 79 µM; in test [5], 16 µM; in test [6], > 200 µM.

`CCCCCC[C@@H](C)[C@@H](CCCCCCCC(O)CCCC[C@@H](OC(C)=O)[C@@H](OC(C)=O)[C@H](CCCCCCC(=O)N1CCC[C@H]1C(=O)OC)OC(C)=O)OS(=O)(=O)O` (some centres not stated): the IC50 in test [1] was found to be 29 µM; in test [2], 52 µM; in test [3], 150 µM; in test [4], 78 µM; in test [5], 34 µM; in test [6], 75 µM.
